Experimental data published in ChEMBL document CHEMBL5724801, “EUbOPEN Chemogenomics Library - Multiplex” (2024).
Several values for one entry are separate records, joined by “and”; a condition that tells them apart may be missing. Identical values can stand only once.

Test system: HEK-293T
Assay: Multiplex assay against HEK293T
Assay type: toxicity, cell-based
Conditions: human
How it was run: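 Per cents of healthy-nucleus cells form the tubulin, mitochondrial-mass and membrane-permeability phenotype values. Live cells were stained at seeding with Hoechst33342, BioTracker Green Microtubule Cytoskeleton Dye, MitoTracker Red and Annexin V Alexa Fluor 680. After compound addition they were imaged on a CQ1 microscope at 37°C and 5% CO2, and CellPathfinder machine-learning gating split them into Hoechst high-intensity objects or normal cells, normal cells into healthy, pyknosed or fragmented nuclei, and pyknosed cells into mitotic or apoptotic.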

[1] = 12 h, 1 µM, compound concentration 1 uM
[2] = 12 h, 10 µM, compound concentration 10 uM
[3] = 24 h, 1 µM, compound concentration 1 uM
[4] = 24 h, 10 µM, compound concentration 10 uM
[5] = 48 h, 1 µM, compound concentration 1 uM
[6] = 48 h, 10 µM, compound concentration 10 uM

CC(C)(O)c1cnc(N2C[C@@]3(CCC[C@](C)(Cn4cnc5ccc(C#N)cc54)C3)OC2=O)cn1 [GSK2798745]
Population Apoptotic (%) [1]: 8.76% and 9.45% | Population Fragmented Nuclei (%) [1]: 1.42% and 8.48% | Population Hoechst High Intensity Objects (%) [1]: 0% | Population Membrane Permeable-Phenotype (%) [1]: 0% and 4.17% | Population Mitochondria Different-Phenotype (%) [1]: 40% and 37.5% | Population Mitotic Cells (%) [1]: 91.24% and 90.55% | Population Normal (%) [1]: 100% | Population Pyknosed Nuclei (%) [1]: 38.92% and 76.97% | Total Cell Count [1]: 352 and 165 | Population Apoptotic (%) [2]: 8.93% and 6.72% | Population Fragmented Nuclei (%) [2]: 1.58% and 0.69% | Population Healthy Nuclei (%) [2]: 45.43% and 17.24% | Population Hoechst High Intensity Objects (%) [2]: 0.63% and 0% | Population Membrane Permeable-Phenotype (%) [2]: 0% | Population Mitochondria Different-Phenotype (%) [2]: 36.11% and 20% | Population Mitotic Cells (%) [2]: 91.07% and 93.28% | Population Normal (%) [2]: 99.37% and 100% | Population Pyknosed Nuclei (%) [2]: 53% and 82.07% | Population Tubulin-Different-Phenotype (%) [2]: 24.31% and 48% | Total Cell Count [2]: 319 and 145 | Population Apoptotic (%) [3]: 18.02% and 17.31% | Population Fragmented Nuclei (%) [3]: 0.94% and 3.7% | Population Healthy Nuclei (%) [3]: 78.24% and 32.1% | Population Hoechst High Intensity Objects (%) [3]: 0% | Population Membrane Permeable-Phenotype (%) [3]: 2.88% and 0% | Population Mitochondria Different-Phenotype (%) [3]: 16.31% and 11.54% | Population Mitotic Cells (%) [3]: 81.98% and 82.69% | Population Normal (%) [3]: 100% | Population Tubulin-Different-Phenotype (%) [3]: 16.79% and 7.69% | Population Apoptotic (%) [4]: 17.91% and 14.14% | Population Fragmented Nuclei (%) [4]: 2.04% and 1.31% | Population Healthy Nuclei (%) [4]: 63.87% and 33.99% | Population Hoechst High Intensity Objects (%) [4]: 0% | Population Membrane Permeable-Phenotype (%) [4]: 0.8% and 0% | Population Mitochondria Different-Phenotype (%) [4]: 27.09% and 9.62% | Population Mitotic Cells (%) [4]: 82.09% and 85.86% | Population Normal (%) [4]: 100% | Population Pyknosed Nuclei (%) [4]: 34.1% and 64.71% | Population Tubulin-Different-Phenotype (%) [4]: 37.85% and 13.46% | Total Cell Count [4]: 393 and 153 | Population Fragmented Nuclei (%) [5]: 2.32% and 3.45% | Population Healthy Nuclei (%) [5]: 86.2% and 69.4% | Population Hoechst High Intensity Objects (%) [5]: 0% and 1.28% | Population Membrane Permeable-Phenotype (%) [5]: 5.88% and 4.97% | Population Mitochondria Different-Phenotype (%) [5]: 16.75% and 31.68% | Population Mitotic Cells (%) [5]: 97.55% and 73.02% | Population Normal (%) [5]: 100% and 98.72% | Population Pyknosed Nuclei (%) [5]: 11.48% and 27.16% | Population Apoptotic (%) [6]: 12.84% and 15.85% | Population Fragmented Nuclei (%) [6]: 2.45% and 0.91% | Population Healthy Nuclei (%) [6]: 82.72% and 61.64% | Population Hoechst High Intensity Objects (%) [6]: 0.14% and 0% | Population Membrane Permeable-Phenotype (%) [6]: 8.39% and 0.74% | Population Mitochondria Different-Phenotype (%) [6]: 44.41% and 40% | Population Mitotic Cells (%) [6]: 87.16% and 84.15% | Population Normal (%) [6]: 99.86% and 100% | Population Pyknosed Nuclei (%) [6]: 14.83% and 37.44%

O=C(NCCN1CCC(n2c(=O)[nH]c3cc(Cl)ccc32)CC1)c1ccc(F)cc1 [HALOPEMIDE]
Population Apoptotic (%) [1]: 46% and 43% | Population Fragmented Nuclei (%) [1]: 5% | Population Healthy Nuclei (%) [1]: 81% and 79% | Population Hoechst High Intensity Objects (%) [1]: 7% and 10% | Population Membrane Permeable-Phenotype (%) [1]: 0% | Population Mitochondria Different-Phenotype (%) [1]: 54% and 62% | Population Mitotic Cells (%) [1]: 53% and 56% | Population Normal (%) [1]: 92% and 89% | Population Pyknosed Nuclei (%) [1]: 13% and 15% | Population Tubulin-Different-Phenotype (%) [1]: 42% and 29% | Total Cell Count [1]: 334 and 373 | Population Apoptotic (%) [2]: 39% and 65% | Population Fragmented Nuclei (%) [2]: 5% and 6% | Population Healthy Nuclei (%) [2]: 74% and 72% | Population Hoechst High Intensity Objects (%) [2]: 14% and 13% | Population Membrane Permeable-Phenotype (%) [2]: 0% and 1% | Population Mitochondria Different-Phenotype (%) [2]: 76% and 84% | Population Mitotic Cells (%) [2]: 60% and 34% | Population Normal (%) [2]: 85% and 86% | Population Pyknosed Nuclei (%) [2]: 20% and 21% | Population Tubulin-Different-Phenotype (%) [2]: 68% and 59% | Total Cell Count [2]: 460 and 319 | Population Apoptotic (%) [3]: 40% | Population Fragmented Nuclei (%) [3]: 7% and 9% | Population Healthy Nuclei (%) [3]: 79% | Population Hoechst High Intensity Objects (%) [3]: 3% and 6% | Population Membrane Permeable-Phenotype (%) [3]: 1% and 0% | Population Mitochondria Different-Phenotype (%) [3]: 35% and 37% | Population Mitotic Cells (%) [3]: 59% | Population Normal (%) [3]: 96% and 93% | Population Pyknosed Nuclei (%) [3]: 12% and 11% | Population Tubulin-Different-Phenotype (%) [3]: 24% and 21% | Total Cell Count [3]: 471 and 508 | Population Apoptotic (%) [4]: 27% and 64% | Population Fragmented Nuclei (%) [4]: 8% and 9% | Population Healthy Nuclei (%) [4]: 72% and 70% | Population Hoechst High Intensity Objects (%) [4]: 8% | Population Membrane Permeable-Phenotype (%) [4]: 1% and 0% | Population Mitochondria Different-Phenotype (%) [4]: 63% and 78% | Population Mitotic Cells (%) [4]: 72% and 35% | Population Normal (%) [4]: 91% | Population Pyknosed Nuclei (%) [4]: 19% and 20% | Population Tubulin-Different-Phenotype (%) [4]: 64% and 62% | Total Cell Count [4]: 580 and 361 | Population Apoptotic (%) [5]: 30% and 28% | Population Fragmented Nuclei (%) [5]: 13% | Population Healthy Nuclei (%) [5]: 79% | Population Hoechst High Intensity Objects (%) [5]: 1% and 3% | Population Membrane Permeable-Phenotype (%) [5]: 1% and 0% | Population Mitochondria Different-Phenotype (%) [5]: 21% | Population Mitotic Cells (%) [5]: 69% and 71% | Population Normal (%) [5]: 98% and 96% | Population Pyknosed Nuclei (%) [5]: 6% and 7% | Population Tubulin-Different-Phenotype (%) [5]: 16% and 10% | Total Cell Count [5]: 841 and 675 | Population Apoptotic (%) [6]: 37% and 60% | Population Fragmented Nuclei (%) [6]: 14% | Population Healthy Nuclei (%) [6]: 72% and 74% | Population Hoechst High Intensity Objects (%) [6]: 8% and 6% | Population Membrane Permeable-Phenotype (%) [6]: 1% | Population Mitochondria Different-Phenotype (%) [6]: 57% and 64% | Population Mitotic Cells (%) [6]: 62% and 40% | Population Normal (%) [6]: 91% and 93% | Population Pyknosed Nuclei (%) [6]: 12% and 11% | Population Tubulin-Different-Phenotype (%) [6]: 55% | Total Cell Count [6]: 706 and 531
